Consider seven compounds from publication PMC9067284 (RSC Advances, 2019).

Test [1] deals with T1, PDK3 (Homo sapiens, UniProt Q15120). Description: Fluorescence quenching binding study with purified PDK3. The method in brief:
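Intrinsic tryptophan fluorescence quenching of refolded His-tagged human PDK3 (4 μM) at 25 ± 0.1 °C in 50 mM Tris pH 8.0. Test compounds come from 10–30 mM DMSO stocks and are titrated at 0.1–4.0 μM or 2–12 μM. Excitation 280 nm, emission 300–400 nm, blank subtracted, triplicates averaged. Ka and number of sites come from a modified Stern–Volmer plot.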

Another test has as its system HepG2 cells. The test is described as follows: Cell proliferation MTT assay, HepG2. The settings on record: Homo sapiens, HepG2, 48 h, read-out: IC50, cell growth inhibition. Type of test: cell-based. The method in brief:
(§1)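 Cells at 37 °C, 5% CO2: A549 in F12K medium; HepG2 and HEK293 in DMEM with 10% heat-inactivated FBS and 1% penicillin-streptomycin; kept under 30 passages. Test compound at 0–250 μM for 48 h in 200 μl, then MTT with absorbance at 570 nm. Viability is given as % of untreated control and plotted against concentration. Doxorubicin is the positive control.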
Background: Formazan colour is commonly taken as a measure of viable cells.

For the next test, the system named is A549 cells. Description: Cell proliferation MTT assay, A549. Type of test: cell-based. The note with it: Homo sapiens, A549, 48 h, read-out: IC50, cell growth inhibition. The method in brief:
as §1

Test [2] addresses T1, PDK3. The test is described as follows: Enzyme inhibition assay. Type of test: biochemical. The method in brief:
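Recombinant full-length human PDK3, His-tagged, expressed in E. coli BL21 Gold, purified from inclusion bodies by Ni-NTA and refolded by dialysis. Enzyme 5 μM with 200 μM ATP and test compound 0–30 μM, 15–20 min at 25 °C in 50 mM Tris, 100 mM NaCl, pH 8.0. Released phosphate read by malachite green at 620 nm against a 0.0–8 nmol phosphate standard curve. Triplicates, at least three independent experiments.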

Test [3] deals with T1, PDK3. Description: Isothermal titration calorimetry of PDK3 with EA. Type of test: binding. The settings on record: ITC, 25 °C, four-site model. The method in brief: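 VP-ITC at 25 °C with PDK3 (30 μM) in the cell and 1% v/v DMSO added to the protein. Test compound is injected from the syringe: a 2 μl first injection, then 10 μl injections at 300 s intervals, stirring at 320 rpm. Heat of dilution is subtracted. The isotherm is fitted to a four-set-of-sites model for Ka, n, ΔH and ΔS.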
(In general: ITC needs no label: the signal is the heat of the interaction.)

T1 sequence (Q15120 whole entry): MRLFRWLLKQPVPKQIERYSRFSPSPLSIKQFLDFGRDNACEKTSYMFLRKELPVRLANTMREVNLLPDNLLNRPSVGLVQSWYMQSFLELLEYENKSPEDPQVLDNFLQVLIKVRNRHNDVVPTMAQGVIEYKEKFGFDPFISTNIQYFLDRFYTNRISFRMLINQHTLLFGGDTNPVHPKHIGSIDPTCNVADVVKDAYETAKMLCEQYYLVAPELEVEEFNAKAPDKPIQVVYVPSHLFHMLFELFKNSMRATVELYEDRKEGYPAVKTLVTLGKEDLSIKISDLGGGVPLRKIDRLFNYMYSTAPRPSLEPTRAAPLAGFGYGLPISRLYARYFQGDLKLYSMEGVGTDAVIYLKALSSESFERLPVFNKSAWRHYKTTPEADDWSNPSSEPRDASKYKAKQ

`CC1(C)O[C@H]2CC(=O)OC[C@]23[C@H]2CC[C@@]4(C)[C@H](c5ccoc5)OC(=O)[C@H]5O[C@]54[C@]2(C)C(=O)C[C@@H]13` [Limonin] yielded a Kd at PDK3 [1] of 0.0316 µM.
As for `O=c1oc2c(O)c(O)cc3c(=O)oc4c(O)c(O)cc1c4c23` [Ellagic acid], the IC50 in the test on HepG2 cells is 36.7 ± 3.22 µM; in the test on A549 cells, 23.4 ± 1.33 µM; at PDK3 [2], about 5 µM. Besides, the Kd was 0.00373 µM at PDK3 [1]; 106 µM on PDK3 [3] (Ka1 (association constant), site 1); 8.47 µM on PDK3 [3] (Ka2 (association constant), site 2); 25.6 µM at PDK3 [3] (Ka3 (association constant), site 3); 33.7 µM at PDK3 [3] (Ka4 (association constant), site 4). For the same compound, the “ΔS1 (entropy change)” value at PDK3 [3] (site 1) is given as “ΔS1 = 9.13 cal mol^−1 deg^−1”. Besides, the “ΔS2 (entropy change)” value at PDK3 [3] (site 2) was “ΔS2 = −927 cal mol^−1 deg^−1”. The “ΔS3 (entropy change)” value at PDK3 [3] (site 3) is recorded as “ΔS3 = −1950 cal mol^−1 deg^−1”. Besides, on PDK3 [3] (site 4), the “ΔS4 (entropy change)” value is “ΔS4 = −2090 cal mol^−1 deg^−1”.
`CC(C)=CCCC(C)=CC=O` (mixture of isomers) [Citral] gave a Kd on PDK3 [1] of 0.177 µM.
Still for that read-out and setting: the result for `C[C@H]1[C@H](C)CC[C@]2(C(=O)O)CC[C@]3(C)C(=CC[C@@H]4[C@@]5(C)CC[C@H](O)C(C)(C)[C@@H]5CC[C@]43C)[C@H]12` [Ursolic acid] reads 1.76 µM.
`CCC(C)(C)C(=O)O[C@H]1C[C@@H](C)C=C2C=C[C@H](C)[C@H](CC[C@@H]3C[C@@H](O)CC(=O)O3)[C@H]21` [Simvastatin, reference compound] gave a Kd on PDK3 [1] of 2.59 µM.
On the same count and under the same terms, as for `COc1cc(C=O)ccc1O` [Vanillin], the figure is 5.62 µM; as for `COc1cc(CNC(=O)CCCC/C=C/C(C)C)ccc1O` [Capsaicin], 0.271 µM.

As usually defined, the Kd is the constant that tells how readily two partners part at equilibrium. Higher therefore signals lower affinity. The IC50 is the concentration that inhibits the measured activity by half.
